# Experimental data from the array DNA melting data of Ke et al. (doi:10.1101/2024.01.08.574731).
# How the values were obtained:
# [1] = folding enthalpy; higher = less favourable; fluorescence melt of hairpins on a sequencing array, two-state fit; conditions: sodium 0.088 M
# Outline: (§1)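 Melting temperature and folding enthalpy were derived from bootstrapped two-state fits. The fitted temperatures were raised by 9.35 °C to agree with UV melts, and four replicates were combined by inverse variance. The underlying data were Cy3 fluorescence images of library hairpins, with annealed Cy3 and quencher oligos, on a sequenced MiSeq flow cell in 50 mM Na-HEPES pH 8.0, 25 mM NaCl, taken in 2.5 °C steps up to 60 °C, normalised to pre-quench Cy3 and to control constructs.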
# [2] = melting temperature; fluorescence melt of hairpins on a sequencing array, two-state fit, raised by 9.35 °C to match UV melts; conditions: sodium 0.088 M
# Outline: as §1
Sequence,folding enthalpy [1],Tm [2]
GACTGAGCGAAAGCTGTC (((..(((....)))))),-12.7 kcal/mol,44.1 °C
GACTGCCGAAAGGCGTC (((.(((....)))))),-13.8 kcal/mol,53.8 °C
GACTGCGAAAGCAAGTC ((((((....))).))),-21.3 kcal/mol,56.1 °C
GACTGCGAAAGCACAGTC ((((((....)))..))),-13.2 kcal/mol,44.5 °C
GACTGCGGAAACGCAGCC (.(((((....))))).),-11.2 kcal/mol,52 °C
GACTGGGCGAAAGCCGTC (((..(((....)))))),-10.4 kcal/mol,56.1 °C
GACTGTGAAAACAGTC ((((((....)))))),-34.1 kcal/mol,58.5 °C
GACTGTGGAAACACAGCC (.(((((....))))).),-13.7 kcal/mol,43.7 °C
GACTGTGGAAACACGGTC (((.(((....))).))),-40.6 kcal/mol,52.2 °C
GACTTAGCGAAAGCTGTC (((..(((....)))))),-14.6 kcal/mol,43.8 °C
GACTTCACGAAAGTGGTC (((..(((....)))))),-12.1 kcal/mol,31.4 °C
GACTTCCGAAAGGAGTC (((.(((....)))))),-24.8 kcal/mol,46.4 °C
GACTTCGAAAGAAGTC ((((((....)))))),-38.8 kcal/mol,62 °C
GACTTCGCGAAAGCGGTC (((..(((....)))))),-7.56 kcal/mol,35.1 °C
GACTTCGGAAACGAAGTC (((((((....))))))),-38.6 kcal/mol,66.3 °C
GACTTGACGAAAGTCGTC (((..(((....)))))),-15.8 kcal/mol,51.7 °C
GACTTGGGAAACCAAGCC (.(((((....))))).),-19.1 kcal/mol,41.8 °C
GACTTGGGAAACTAGGTC (((.(.(....).).))),-9.69 kcal/mol,25.4 °C
GACTTTGGAAACAGAGTC ((((.((....)).)))),-31.1 kcal/mol,38.1 °C
GAGAAACGAAAGTTCTC (((.(((....)))))),-24.4 kcal/mol,40.9 °C
GAGAAAGCGAAAGCTCTC (((..(((....)))))),-14.6 kcal/mol,40.2 °C
GAGAAAGGAAACTTTCCC (.(((((....))))).),-12.3 kcal/mol,25.1 °C
GAGAACCGAAAGGTCCTC (((.(((....))).))),-24.6 kcal/mol,46.6 °C

Sequence,folding enthalpy [1],Tm [2]
GAGAACGAAAGTTGCTC ((((((....))).))),-15.7 kcal/mol,33.6 °C
GAGAACGGAAACATTCTC (((((.(....).))))),-23.5 kcal/mol,30.1 °C
GAGAAGCCGAAAGGCCTC (((..(((....)))))),-12.7 kcal/mol,37.4 °C
GAGAAGGCGAAAGCCCTC (((..(((....)))))),-10.5 kcal/mol,37.2 °C
GAGAATGGAAACATTCTC (((((((....))))))),-40.6 kcal/mol,54.7 °C
GAGAATGGAAACGTTCTC (((((.(....).))))),-33.9 kcal/mol,42.9 °C
GAGACACCGAAAGGTCTC (((..(((....)))))),-20.4 kcal/mol,42.2 °C
GAGACACGAAAGTGCTC (((.(((....)))))),-16.6 kcal/mol,44.6 °C
GAGACCGAAAGGTCACTC ((((((....)))..))),-13.8 kcal/mol,55.1 °C
GAGACCGAAAGGTGTCTC ((((((....)))..))),-24 kcal/mol,51.9 °C
GAGACCGAAAGGTTCTC ((((((....))).))),-22.3 kcal/mol,54.2 °C
GAGACGAAAGTCTC (((((....))))),-23.1 kcal/mol,67.1 °C
GAGACGGGAAACCGTCCC (.(((((....))))).),-11.5 kcal/mol,43.8 °C
GAGACGGGAAACTGTCTC (((((.(....).))))),-41.1 kcal/mol,51.5 °C
GAGACTGAAAAGTCTC ((((((....)))))),-35.9 kcal/mol,57.5 °C
GAGACTGGAAACAGTTTC ((.((((....)))).)),-29.6 kcal/mol,38.8 °C
GAGAGACCGAAAGGTCTC (((..(((....)))))),-9.65 kcal/mol,62.5 °C
GAGAGACGAAAGTCACTC (((.(((....))).))),-35.1 kcal/mol,51.3 °C
GAGAGCCGAAAGGCACTC (((.(((....))).))),-20.2 kcal/mol,61.1 °C
GAGAGCGGAAACGCTCCC (.(((((....))))).),-9.72 kcal/mol,46.1 °C
GAGAGGCGAAAGCCCTC (((.(((....)))))),-14.2 kcal/mol,55.7 °C
GAGAGTGGAAACACTCTC (((((((....))))))),-41.2 kcal/mol,61.5 °C
GAGATACGAAAGTACCTC (((.(((....))).))),-31.3 kcal/mol,41.5 °C

Sequence,folding enthalpy [1],Tm [2]
GAGATGAAAATCTC (((((....))))),-22.2 kcal/mol,44 °C
GAGATGACGAAAGTCCTC (((..(((....)))))),-11.7 kcal/mol,30 °C
GAGATGCGAAAGCAACTC (((.(((....))).))),-23 kcal/mol,53.9 °C
GAGATGGAAACATCTC ((((((....)))))),-37 kcal/mol,53.5 °C
GAGATGGGAAACTGTCTC ((((..(....)..)))),-21.5 kcal/mol,33.2 °C
GAGATTGAAAAATCTC ((((((....)))))),-33.8 kcal/mol,47.9 °C
GAGATTGCGAAAGCACTC (((..(((....)))))),-11.3 kcal/mol,29.5 °C
GAGATTGGAAACAATTTC ((.((((....)))).)),-17.9 kcal/mol,32.4 °C
GAGCAAGGAAACTCGCTC ((((.((....)).)))),-30.8 kcal/mol,40.6 °C
GAGCACCCGAAAGGGCTC (((..(((....)))))),-26.7 kcal/mol,48.6 °C
GAGCACCGAAAGGTTCTC (((.(((....))).))),-27.6 kcal/mol,45.8 °C
GAGCACGAAAGTGCACTC ((((((....)))..))),-11.9 kcal/mol,58 °C
GAGCACGAAAGTGCCTC ((((((....))).))),-10.4 kcal/mol,51.2 °C
GAGCACGAAAGTGCGCTC ((((((....)))..))),-12.5 kcal/mol,67.2 °C
GAGCACGAAAGTGGCCTC ((((((....)))..))),-14 kcal/mol,42 °C
GAGCACGAAAGTGGGCTC ((((((....)))..))),-23.5 kcal/mol,54.7 °C
GAGCACGAAAGTGTCTC ((((((....))).))),-23.3 kcal/mol,53.2 °C
GAGCACGAAAGTGTTCTC ((((((....)))..))),-25.5 kcal/mol,52.1 °C
GAGCACGCGAAAGCGCTC (((..(((....)))))),-12.8 kcal/mol,47.6 °C
GAGCACGGAAACGTGTTC ((.((((....)))).)),-26.2 kcal/mol,51.6 °C
GAGCAGCGAAAGCTACTC (((.(((....))).))),-22.3 kcal/mol,49.6 °C
GAGCAGCGAAAGCTTCTC (((.(((....))).))),-24.7 kcal/mol,43.2 °C
GAGCAGGAAACTGCTC ((((((....)))))),-37.8 kcal/mol,62.3 °C

Sequence,folding enthalpy [1],Tm [2]
GAGCAGGGAAACCTGTTC ((.((((....)))).)),-24.1 kcal/mol,46 °C
GAGCATCCGAAAGGACTC (((..(((....)))))),-10.8 kcal/mol,27.5 °C
GAGCATGGAAACATGTTC ((.((((....)))).)),-25.6 kcal/mol,42.8 °C
GAGCCAGGAAACCAGCTC ((((..(....)..)))),-24.6 kcal/mol,34.9 °C
GAGCCAGGAAACCGGCTC (((((.(....).))))),-37.5 kcal/mol,56.6 °C
GAGCCCGAAAGGGACCTC ((((((....)))..))),-15.6 kcal/mol,45 °C
GAGCCCGAAAGGGAGCTC ((((((....)))..))),-20 kcal/mol,55.6 °C
GAGCCCGGAAACGGACCC (.(.(((....))).).),-11.2 kcal/mol,25.7 °C
GAGCCCGGAAACGGGCCC (.(((((....))))).),-7.26 kcal/mol,49.7 °C
GAGCCGGGAAACCGACCC (.(.(((....))).).),-13.9 kcal/mol,30.1 °C
GAGCCGGGAAACCGGTTC ((.((((....)))).)),-34.5 kcal/mol,55 °C
GAGCCTGGAAACAGGTTC ((.((((....)))).)),-27.2 kcal/mol,49.5 °C
GAGCGAACGAAAGTTCTC (((..(((....)))))),-9.38 kcal/mol,27.4 °C
GAGCGAGAAATCGCTC ((((((....)))))),-30.4 kcal/mol,67.4 °C
GAGCGAGCGAAAGCTCTC (((..(((....)))))),-8.27 kcal/mol,35.5 °C
GAGCGCGAAAGCGAACTC ((((((....)))..))),-15.2 kcal/mol,49 °C
GAGCGCGAAAGCGCACTC ((((((....)))..))),-10 kcal/mol,60.4 °C
GAGCGCGAAAGCGCCTC ((((((....))).))),-7.59 kcal/mol,58.1 °C
GAGCGCGGAAACGCGTTC ((.((((....)))).)),-16.9 kcal/mol,57.4 °C
GAGCGGCGAAAGCCCCTC (((.(((....))).))),-14.1 kcal/mol,46.7 °C
GAGCGGCGAAAGCCCTC (((.(((....)))))),-16.1 kcal/mol,53 °C
GAGCTACCGAAAGGTCTC (((..(((....)))))),-13.5 kcal/mol,27.6 °C
